According to ChEMBL document CHEMBL1144927, “Discovery of a novel and highly potent noncompetitive AMPA receptor antagonist” (2003):

Tests used:
[1] = Anticonvulsant activity against audiogenic seizures in DBA/2 mice 30 min after intraperitoneal administration (clonic phase); type: functional; settings: Mus musculus, ip, 0.5 h
Procedure, shortened: (§1)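 DBA/2 mice, genetically susceptible to sound-induced seizures (8-12 g, 22-25 days old, either sex), were dosed ip in groups of 10 with vehicle or each dose. Dosing solution was freshly prepared in 50% DMSO/50% sterile 0.9% saline. Mice received auditory stimulation 30 min later and were scored for latency and incidence of seizure phases. ED50 per phase was fitted by Litchfield-Wilcoxon, with 95% confidence limits.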

[2] = Anticonvulsant activity against audiogenic seizures in DBA/2 mice 30 min after intraperitoneal administration (tonic phase); type: functional; settings: Mus musculus, ip, 0.5 h; procedure, shortened: as §1

SMILES | ED50 [1] [µmol/kg] | ED50 [2] [µmol/kg]
COc1cc2c(cc1OC)C(c1ccc(N)cc1)=NNC(=O)C2 | 15 | –
COc1cc2c(cc1OC)C(c1ccc(F)cc1)N(C(C)=O)CC2 (stereo not given) | 36.8 | 18
COc1cc2c(cc1OC)C(c1ccc(Br)cc1)N(C(C)=O)CC2 (stereo not given) | 43.1 | 16.5
COc1cc2c(cc1OC)C(c1ccc([N+](=O)[O-])cc1)N(C(C)=O)CC2 (stereo not given) | > 100 | > 100
COc1cc2c(cc1OC)C(c1ccc(Cl)cc1)N(C(C)=O)CC2 (stereo not given) | 4.2 | 2.4
COc1cc2c(cc1OC)C(c1ccccc1)N(C(C)=O)CC2 (stereo not given) | 53.5 | 37.7
COc1cc2c(cc1OC)C(c1ccc(N)cc1)N(C(C)=O)CC2 (stereo not given) | 32.1 | 21.1
CC(=O)N1N=C(c2ccc(N)cc2)c2cc3c(cc2C[C@H]1C)OCO3 [TALAMPANEL] | 13.4 | 9.7
